Experimental data published in publication PMC9197538 (CPT: Pharmacometrics & Systems Pharmacology, 2022).

Legend:
[1] = system: EGFRex20ins‐positive mNSCLC; settings: 160 mg q.d., cited from earlier work
[2] = after single‐dose administration; cited from earlier work
[3] = low‐fat or high‐fat meal compared with fasting; cited from earlier work
[4] = system: CYP3A; settings: cited from earlier work
[5] = cited from earlier work
[6] = Model-based simulations of exposure; design: species or system human; settings: age 18–86 years, race, sex, body weight 37.3–132 kg, mild‐to‐moderate renal impairment, mild‐to‐moderate hepatic impairment
[7] = single oral dose radiolabeled mobocertinib 160 mg; cited from earlier work
[8] = no reference given; cited from earlier work
[9] = type: in vivo, human
How it was run: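 Joint semi-mechanistic fit of plasma data for the parent and two active metabolites, from healthy-volunteer single doses (20–160 mg) and patient q.d. dosing. Parent: two compartments, three absorption transit compartments. Metabolites: two and one compartments. An enzyme compartment's production follows Emax/EC50 on the molar sum, assuming equal molar potency. IIV is exponential, log-normal. BLOQ handled by modified M6.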

[10] = platinum‐pretreated patients with EGFRex20ins‐positive mNSCLC
[11] = final population PK model, untransformed parameter

C=CC(=O)Nc1cc(Nc2ncc(C(=O)OC(C)C)c(-c3cn(C)c4ccccc34)n2)c(OC)cc1N(C)CCN(C)C [mobocertinib]
median duration of response per IRC [1]: 17.5 months | median overall survival [1]: 24.0 months | confirmed objective response rate (ORR) per independent review committee (IRC) [1, 10]: 28% | confirmed objective response rate (ORR) per investigators [1, 10]: 35% | mean half‐life [2]: 20 h | food effect on molar sum AUC [3]: no clinically meaningful differences | CYP3A substrate and inducer status (in vitro) [4]: both substrates and inducers of CYP3A | CYP3A inhibition and induction (in vitro) ([4]; ref data on file, Takeda Development Center Americas): inhibitors and inducers of CYP3A | decrease of molar sum AUC0–∞ ([5]; co‐administration with strong CYP3A inducer rifampin): 95% | increase of molar sum AUC0–∞ of mobocertinib, AP32960, and AP32914 ([5]; co‐administration with strong CYP3A inhibitor itraconazole): 527% | effect of covariates on mobocertinib PK [6]: No clinically meaningful differences | dose recovered in feces [7]: ~ 76% | dose recovered in urine [7]: 4% | percentage of administered dose recovered in feces as this moiety [7]: ~ 6% | percentage of administered dose recovered in urine as this moiety [7]: ~ 1% | Biopharmaceutics Classification System class [8]: Class 1 | permeability [8]: high permeability | solubility [8]: highly soluble | IIV CL/F [9, 11]: 49.6% | IIV Ka (interindividual variability) [9, 11]: 45.7% | IIV Vc/F [9, 11]: 48.7% | Ka, absorption rate constant [9, 11]: 2.12 h⁻¹ | Residual variability, additive error on log scale [9, 11]: 41.4% | Kenz, rate constant for enzyme synthesis/degradation ([9]; final population PK model, enzyme (auto-induction) compartment): 0.00392 h⁻¹ | Emax, maximal induction effect ([9]; final population PK model, enzyme compartment, molar sum of the three moieties): 0.781 | Vd/F ([9]; human, plasma, oral, Vss/F, apparent volume of distribution at steady state, geometric mean (%CV 38%), derived from the final population PK model): 3510 L
